# Experimental data: publication PMC12709667 (Journal of Clinical Pharmacology, 2025)
# Experiments:
# CYP2B6 = assay type: in vitro ADME, human; settings: up to 10 µM, three donors
# [1] = First-in-human study, multiple ascending dose; assay type: in vivo; settings: for half-life: human, plasma, oral
# CYP1A2 = molecular target: T1, CYP1A2 (Homo sapiens, UniProt P05177); assay type: in vitro ADME
# T1 sequence (P05177 1-516): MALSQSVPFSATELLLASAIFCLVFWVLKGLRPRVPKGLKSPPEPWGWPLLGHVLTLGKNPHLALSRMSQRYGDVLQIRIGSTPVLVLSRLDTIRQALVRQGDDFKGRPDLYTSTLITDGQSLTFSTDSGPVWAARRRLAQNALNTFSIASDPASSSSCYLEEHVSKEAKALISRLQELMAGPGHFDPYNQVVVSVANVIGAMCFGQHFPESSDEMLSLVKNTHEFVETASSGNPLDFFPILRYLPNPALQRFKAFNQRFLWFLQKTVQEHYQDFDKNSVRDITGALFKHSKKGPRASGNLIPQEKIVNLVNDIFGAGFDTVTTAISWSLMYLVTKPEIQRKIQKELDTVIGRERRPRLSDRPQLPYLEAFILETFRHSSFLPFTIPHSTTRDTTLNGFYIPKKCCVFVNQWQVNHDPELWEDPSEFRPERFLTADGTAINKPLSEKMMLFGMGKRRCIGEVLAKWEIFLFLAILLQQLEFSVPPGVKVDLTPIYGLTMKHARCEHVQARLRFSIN
# [2] = First-in-human study, single ascending dose; assay type: in vivo
# fatty liver disease = settings: cited from earlier work
# BCRP = molecular target: T2, BCRP (Homo sapiens, UniProt Q9UNQ0); assay: Transporter substrate assessment; assay type: in vitro ADME
# T2 sequence (Q9UNQ0 1-655): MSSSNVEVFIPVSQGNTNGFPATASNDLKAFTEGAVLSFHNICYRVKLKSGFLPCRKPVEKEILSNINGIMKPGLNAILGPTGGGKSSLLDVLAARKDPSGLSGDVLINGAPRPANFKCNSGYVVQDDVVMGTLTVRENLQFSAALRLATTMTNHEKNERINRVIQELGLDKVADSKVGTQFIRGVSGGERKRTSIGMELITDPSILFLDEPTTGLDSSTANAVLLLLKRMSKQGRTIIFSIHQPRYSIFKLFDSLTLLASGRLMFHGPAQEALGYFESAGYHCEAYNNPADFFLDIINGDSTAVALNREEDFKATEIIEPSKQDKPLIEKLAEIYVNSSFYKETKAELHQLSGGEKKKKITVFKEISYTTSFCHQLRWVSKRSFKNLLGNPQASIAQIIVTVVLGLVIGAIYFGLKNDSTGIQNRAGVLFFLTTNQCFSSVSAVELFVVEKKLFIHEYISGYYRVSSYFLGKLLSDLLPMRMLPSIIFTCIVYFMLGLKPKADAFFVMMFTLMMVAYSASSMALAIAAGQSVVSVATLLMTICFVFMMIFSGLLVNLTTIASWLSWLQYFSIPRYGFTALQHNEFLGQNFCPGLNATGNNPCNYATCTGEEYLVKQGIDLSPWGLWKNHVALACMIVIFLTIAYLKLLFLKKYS
# [3] = In vitro blood/plasma partitioning; assay type: in vitro ADME; settings: rat, whole blood
# Outline: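 Test compound was added to rat, monkey or human whole blood and incubated, then centrifuged to obtain plasma. The plasma concentration was measured by LC-MS. It was compared with the concentration in directly spiked plasma of the same species.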
# [4] = 28-day Good Laboratory Practice toxicology study; assay type: in vivo, mouse; settings: mice
# CYP2C9 = CYP2C9 (Homo sapiens, UniProt P11712); assay: DDI perpetrator study: tolbutamide probe; assay type: in vivo; settings: miricorilant 400 mg once daily as perpetrator
# CYP3A4 = settings: miricorilant 400 mg once daily as perpetrator
# [5] = Quantitative whole-body autoradiography tissue distribution in mice; assay type: in vivo, mouse; settings: for association of radioactivity with melanin: pigmented mice
# Outline: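 Quantitative whole-body autoradiography after dosing with [14C]-labelled test compound, in non-pigmented (albino) and partially pigmented C57 mice. Frozen carcasses were sectioned and imaged at timepoints from 1 h to 168 h postdose to measure tissue radioactivity. Melanin-containing tissues (skin, uveal tract) were included.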
# [6] = Clinical safety in phase 1 studies; assay type: in vivo, human
# Outline: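 Healthy adult subjects in phase 1 studies received oral single doses, or once-daily doses for up to 14 days, with placebo controls in some parts. They were housed in the clinical pharmacology unit from at least the day before dosing until ≥24 h after the last dose. Treatment-emergent adverse events were recorded and graded for intensity.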
# [7] = First-in-human study Part 3, 100-mg SDD tablet food effect; assay type: in vivo; settings: plasma, oral, 200 mg; for AUC: AUC0‐last; for AUC / Cmax: single 200 mg dose of 100‐mg SDD tablets; for half-life: t1/2, single 200 mg dose of 100‐mg SDD tablets
# CYP2C19 = CYP2C19 (Homo sapiens, UniProt P33261); assay: DDI victim study with fluvoxamine; assay type: in vivo; settings: with strong CYP2C19 inhibitor fluvoxamine
# [8] = repeated once‐daily dosing for up to 14 days
# [9] = single‐dose studies, healthy subjects
# Chain of CYP2C19 (P33261 whole entry): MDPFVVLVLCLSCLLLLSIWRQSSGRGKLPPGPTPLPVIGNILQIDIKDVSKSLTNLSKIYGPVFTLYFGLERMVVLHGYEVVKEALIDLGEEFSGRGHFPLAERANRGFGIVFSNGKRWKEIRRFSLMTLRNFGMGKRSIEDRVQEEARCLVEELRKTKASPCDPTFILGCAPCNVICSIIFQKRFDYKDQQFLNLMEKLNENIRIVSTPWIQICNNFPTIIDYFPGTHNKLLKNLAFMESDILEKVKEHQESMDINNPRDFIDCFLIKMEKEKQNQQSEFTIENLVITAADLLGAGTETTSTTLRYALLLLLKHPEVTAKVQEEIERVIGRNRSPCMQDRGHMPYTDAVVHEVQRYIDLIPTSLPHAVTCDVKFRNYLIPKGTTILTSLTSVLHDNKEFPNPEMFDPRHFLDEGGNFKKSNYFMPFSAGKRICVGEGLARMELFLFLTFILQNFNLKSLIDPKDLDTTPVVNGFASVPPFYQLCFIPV
# Chain of CYP2C9 (P11712 whole entry): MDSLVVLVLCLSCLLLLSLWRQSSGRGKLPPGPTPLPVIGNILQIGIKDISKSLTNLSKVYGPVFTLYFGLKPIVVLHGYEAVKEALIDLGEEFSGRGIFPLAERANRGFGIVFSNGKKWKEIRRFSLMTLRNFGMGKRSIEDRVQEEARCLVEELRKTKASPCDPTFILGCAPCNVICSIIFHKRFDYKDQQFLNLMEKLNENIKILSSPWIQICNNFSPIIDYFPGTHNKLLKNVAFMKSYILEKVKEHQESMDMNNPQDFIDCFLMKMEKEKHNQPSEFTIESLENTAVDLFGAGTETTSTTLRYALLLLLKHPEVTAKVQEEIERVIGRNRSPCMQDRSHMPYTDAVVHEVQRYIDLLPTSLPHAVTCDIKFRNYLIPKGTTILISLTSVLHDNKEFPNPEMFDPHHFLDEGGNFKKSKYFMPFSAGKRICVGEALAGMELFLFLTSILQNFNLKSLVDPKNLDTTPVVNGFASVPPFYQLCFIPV
smiles,measurement,setting,value
O=c1[nH]c(=O)c(Cc2cccc(C(F)(F)F)c2)c([C@H]2CC[C@H](c3ccccc3)CC2)[nH]1 [miricorilant],induction of CYP2B6,CYP2B6,no induction
same,average increase in Cmax and AUC0‐last per doubling of the dose,"[1]; 150, 450, 900 mg once daily, day 1",1.92 fold
same,half-life,[1],~20 h
same,half-life,[1]; 150 mg,21.6 h
same,half-life,[1]; 450 mg,21.2 h
same,half-life,[1]; 900 mg,19.4 h
same,accumulation ratio for Cmax,[1]; repeated daily dosing (Discussion/Conclusions),≈ 1.5 fold
same,inhibition of CYP1A2,CYP1A2,No inhibition
same,"increase in AUC0‐last, fed versus fasted",[2]; 900 mg SDD suspension,approximately 3.34 fold
same,"increase in Cmax, fed versus fasted",[2]; 900 mg SDD suspension,approximately 2.45 fold
same,increase in AUC on administration with food,"[2]; Discussion, dose and formulation not stated",2.3 fold
same,half-life,"[2]; human, plasma, oral, half‐life, single doses, healthy subjects",~20 h
same,efficacy in mouse models of fatty liver disease,fatty liver disease,shown efficacy
same,Substrate of BCRP,BCRP,not a substrate
same,blood plasma ratio,[3],0.84
same,adverse effects in 28‐day toxicology study,[4],No adverse effects
same,clinical inhibition of CYP2C9,CYP2C9,does not inhibit
same,clinical inhibition of CYP3A4,CYP3A4,does not inhibit
same,radioactivity in the lens of the eye,[5]; albino mice,not present at quantifiable levels
same,radioactivity in the brain and spinal cord,"[5]; albino mice, 4 and 8 h",low levels
same,time of peak tissue concentration of radioactivity,"[5]; albino mice, majority of tissues (pancreas, liver, gall bladder etc.)",4 h
same,radioactivity in the liver,[5]; mice,high concentrations
same,association of radioactivity with melanin,[5],no long‐term association
same,association of radioactivity with melanin,[5]; listed as [^14C]‐miricorilant,no affinity
same,overall safety and tolerability,[6]; phase 1 studies,safe and well‐tolerated
same,intensity of TEAEs,[6]; [8],mild or moderate
same,most commonly reported TEAE,[6]; [8],headache
same,deaths or serious adverse events,[6]; repeated‐dose studies,no deaths or treatment‐emergent serious adverse events
same,discontinuation due to TEAEs,[6]; [9],No subjects
same,intensity of TEAEs,[6]; [9],mild or moderate
same,most commonly reported TEAE,[6]; [9],headache
same,AUC,"[7]; Fasted, geometric mean (%CV)",1620 ng·h/mL
same,AUC,"[7]; Fed, geometric mean (%CV)",3560 ng·h/mL
same,Cmax,"[7]; Fasted, geometric mean (%CV)",105 ng/mL
same,Cmax,"[7]; Fed, N = 6, geometric mean (%CV)",184 ng/mL
same,half-life,"[7]; Fasted, geometric mean (%CV)",21.1 h
same,half-life,"[7]; Fed, geometric mean (%CV)",19.6 h
same,clinical sensitivity as substrate of CYP2C19,CYP2C19,moderately sensitive substrate
